Consider 13 molecules from article PMC3535304 (Bioorganic & medicinal chemistry, 2012).

For test [1], the system named is HT-29 cells. In words: In vitro antiproliferative assay. It counts as cell-based, human. The note with it: 3d vs 2d, 3e vs 2e.
For test [2], the system named is Jurkat cells. The test is described as follows: In vitro antiproliferative assay. Format: cell-based. The note with it: Homo sapiens, 72 h, read-out: IC50 (cell growth inhibition). Summed up: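 Jurkat cells were grown in RPMI-1640 with 10% FBS, penicillin G (115 units/mL) and streptomycin (115 μg/mL). Cells were seeded at 8 × 10³ per well and held 18 h at 37 °C in 5% CO₂. Medium was then replaced with fresh medium containing the test compound (DMSO ≤0.25% final) at various concentrations for 72 h. Viability was read by MTT.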

The test system of another test is CEM^Vbl100 cells. The test is described as follows: Cell growth inhibition, drug resistant cell line. Format: cell-based. The note with it: Homo sapiens, CEM/VBL100, read-out: IC50 (cell growth inhibition). The method, boiled down: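 Growth inhibition was read by MTT after 72 h exposure to a range of test-compound concentrations at 37 °C in 5% CO₂. DMSO was ≤0.25% final.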

For the next test, the system named is CEM cells. In words: Cell growth inhibition, parental line of drug resistant pair. It counts as cell-based. As to conditions: Homo sapiens, CCRF-CEM, read-out: IC50 (cell growth inhibition).
A further test deals with A549-T12 cells. As to conditions: ref [8], cited from earlier work.
For a further test, the system named is A549 cells. As to conditions: read-out: IC50 (cell growth inhibition), cited from earlier work.
A further test deals with LoVo^Doxo cells. As to conditions: IC50 LoVo^Doxo / IC50 LoVo; ref [8]; cited from earlier work.
Another test concerns LoVo cells. As to conditions: read-out: IC50 (cell growth inhibition), ref [8]; cited from earlier work.
For the next test, the system named is HL-60 cells. The note with it: read-out: IC50 (cell growth inhibition); HL-60, mean ± SE; ref [12]; cited from earlier work.
The subject of test [3] is HT-29 cells. The note with it: read-out: IC50 (cell growth inhibition); HT-29, mean ± SE; ref [12]; cited from earlier work.
Test [4] has as its system Jurkat cells. The note with it: read-out: IC50 (cell growth inhibition), mean ± SE, ref [12]; cited from earlier work.
The test system of test [5] is HeLa cells. As to conditions: read-out: IC50 (cell growth inhibition), mean ± SE, ref [12]; cited from earlier work.
For test [6], the system named is MCF-7 cells. The note with it: read-out: IC50 (cell growth inhibition); MCF-7, mean ± SE; ref [12]; cited from earlier work.
The target in a further test is bovine brain tubulin (Bos taurus, UniProt P81947+Q6B856). The test is described as follows: Inhibition of tubulin polymerization. Format: biochemical. As to conditions: read-out: Tubulin assembly IC50; tubulin at 10 μM, 20 min incubation.
Chain of bovine brain tubulin (Q6B856 whole entry): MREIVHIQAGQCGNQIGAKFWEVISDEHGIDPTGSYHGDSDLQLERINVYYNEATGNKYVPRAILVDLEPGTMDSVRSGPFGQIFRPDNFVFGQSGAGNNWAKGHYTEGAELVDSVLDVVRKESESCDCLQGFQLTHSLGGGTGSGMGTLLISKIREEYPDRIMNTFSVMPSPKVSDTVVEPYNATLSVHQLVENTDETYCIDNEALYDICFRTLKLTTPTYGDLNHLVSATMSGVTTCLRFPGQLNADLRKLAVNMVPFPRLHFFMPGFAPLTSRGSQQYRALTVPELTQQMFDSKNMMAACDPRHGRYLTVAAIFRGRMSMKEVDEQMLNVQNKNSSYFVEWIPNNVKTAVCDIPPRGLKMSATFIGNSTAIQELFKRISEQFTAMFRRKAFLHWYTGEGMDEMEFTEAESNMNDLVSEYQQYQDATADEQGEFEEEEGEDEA
Chain of bovine brain tubulin (P81947 whole entry): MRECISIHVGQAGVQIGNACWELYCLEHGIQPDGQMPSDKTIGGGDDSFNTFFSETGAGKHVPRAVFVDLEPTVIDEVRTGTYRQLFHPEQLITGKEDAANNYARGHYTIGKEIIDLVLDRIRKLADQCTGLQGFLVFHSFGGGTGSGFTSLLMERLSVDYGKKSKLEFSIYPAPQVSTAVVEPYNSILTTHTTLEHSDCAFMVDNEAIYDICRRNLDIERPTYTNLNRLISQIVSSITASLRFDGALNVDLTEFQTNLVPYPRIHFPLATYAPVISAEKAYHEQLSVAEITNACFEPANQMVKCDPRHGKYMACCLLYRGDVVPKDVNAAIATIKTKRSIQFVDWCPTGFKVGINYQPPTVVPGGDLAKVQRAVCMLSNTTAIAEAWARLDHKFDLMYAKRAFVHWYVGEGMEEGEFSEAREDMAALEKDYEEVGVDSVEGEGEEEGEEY
In test [7] the test system is MCF-7 cells. The test is described as follows: In vitro antiproliferative assay. It counts as cell-based, human. The note with it: 3e vs 2e, 3b vs 2b.
The next test concerns caspase-3. In words: Western blot analysis in HeLa cells. It counts as cell-based, human. The note with it: 24 and 48 h. The method, boiled down:
(§1)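 HeLa cells were exposed to test compound for 24 or 48 h, washed in cold PBS, and lysed on ice for 30 min. Cleared lysate (20 μg protein, BCA) was run on 7.5–15% SDS-PAGE and moved to PVDF. Primary antibodies (2 h, room temperature) were procaspase-2, cleaved caspase-8, cleaved caspase-3, PARP and cyclin B1, followed by peroxidase secondary and ECL. Membranes were reprobed for β-actin.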
A general note: In western blotting, separated proteins are transferred to a membrane and probed.

In test [8] the test system is HeLa cells. In words: Annexin-V/PI apoptosis assay. It counts as cell-based, human. As to conditions: 250 or 500 nM, 24 or 48 h. The method, boiled down: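 HeLa cells exposed to test compound for 24 or 48 h, then labelled with annexin-V-FITC (kit protocol) and propidium iodide together. Red (PI) and green (FITC) fluorescence read by flow cytometry. Maximum DMSO 0.25%. Mean ± SEM of three independent experiments.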

Test [9] concerns mitochondrial polarization and ROS production. The test is described as follows: Mitochondrial functions. As to conditions: data not shown. It counts as cell-based.
For test [10], the system named is HeLa cells. In words: Flow cytometric analysis of cell cycle distribution. Format: cell-based, human. As to conditions: 24 h, range tested 31 to 500 nM. The method, boiled down:
(§2)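 Exponentially growing cells (5 × 10⁵) were treated 24 h with test compound at 31–500 nM. They were then fixed in ice-cold 70% ethanol and treated with lysis buffer containing RNase A and 0.1% Triton X-100. DNA was stained with propidium iodide and content measured by flow cytometry, with cycle phases taken from DNA histograms. Mean ± SEM of three independent experiments.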
A general note: Flow cytometry measures light scatter and fluorescence of single cells or particles in a stream.

The test system of the next test is caspase-9. The test is described as follows: Western blot analysis in HeLa cells. It counts as cell-based, human. As to conditions: data not shown.
The subject of test [11] is six human cancer cell lines (HeLa, A549, HL-60, Jurkat, MCF-7, HT-29). In words: Antiproliferative activity across the panel of six human cancer cell lines. Format: cell-based. As to conditions: read-out: IC50 values against the six cell lines (range). Summed up:
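Jurkat and HL-60 cells were grown in RPMI-1640; MCF-7, A549, HeLa and HT-29 in DMEM; all media had 10% FBS plus penicillin/streptomycin. Cells were seeded at 8 × 10³/well, held 18 h at 37 °C in 5% CO₂, then given fresh medium with test compound (DMSO stocks, ≤0.25% final) for 72 h. Viability was read by MTT. […] Mean ± SE, ≥3 experiments.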

The next test deals with cyclin B. In words: Western blot analysis in HeLa cells. It counts as cell-based, human. As to conditions: 48 h. Summed up: as §1
Another test concerns caspase-8. The test is described as follows: Western blot analysis in HeLa cells. Format: cell-based, human. As to conditions: 24 or 48 h. Summed up:
as §1

For another test, the system named is caspase-2. In words: Western blot analysis in HeLa cells. It counts as cell-based, human. The note with it: 24 or 48 h. Summed up:
as §1

The subject of test [12] is Jurkat cells. In words: Flow cytometric analysis of cell cycle distribution. Format: cell-based, human. As to conditions: 24 h. The method, boiled down: as §2

“Also recorded” adds a separate entry of the source. Read-outs that look alike come from different tables or passages of the source.

In general, IC50 refers to the concentration needed to halve the response being measured.

In the case of `CNc1nc(-c2cc(OC)c(OC)c(OC)c2)c(-c2ccc(OC)cc2)s1` [3d, 4-(3,4,5-Trimethoxyphenyl)-5-(4-methoxyphenyl)-N-methylthiazol-2-amine], the “fold more potent than 2-amino counterpart” value in the test with HT-29 cells [1] is 2 fold.
As to `COc1ccc(/C=C\c2cc(OC)c(OC)c(OC)c2)cc1O` [CA-4, Combretastatin A-4], in the test on Jurkat cells [2], the IC50 was determined as 5 ± 0.6 nM.
`CC[C@]1(O)C[C@@H]2CN(CCc3c([nH]c4ccccc34)[C@@](C(=O)OC)(c3cc4c(cc3OC)N(C)[C@H]3[C@@](O)(C(=O)OC)[C@H](OC(C)=O)[C@]5(CC)C=CCN6CC[C@]43[C@@H]65)C2)C1` [Vinblastine]: the half-inhibitory concentration (IC50) was 205 ± 46 nM with CEM^Vbl100 cells and 0.8 ± 0.1 nM in the test with CEM cells.
`CC(=O)O[C@H]1C(=O)[C@@]2(C)[C@H]([C@H](OC(=O)c3ccccc3)[C@]3(O)C[C@H](OC(=O)[C@H](O)[C@@H](NC(=O)c4ccccc4)c4ccccc4)C(C)=C1C3(C)C)[C@]1(OC(C)=O)CO[C@@H]1C[C@@H]2O` [Taxol]: the Resistance ratio in the test on A549-T12 cells (IC50 A549-T12 / IC50 A549) is given as 10.4. For the same molecule, the IC50 was 75.2 ± 12.5 nM with A549-T12 cells (read-out: IC50 (cell growth inhibition), A549-T12) and 7.2 ± 0.1 nM with A549 cells (A549, ref [8]).
Turning to `COc1cccc2c1C(=O)c1c(O)c3c(c(O)c1C2=O)C[C@@](O)(C(=O)CO)C[C@@H]3O[C@H]1C[C@H](N)[C@H](O)[C@H](C)O1` [Doxorubicin], the Resistance ratio in the test on LoVo^Doxo cells is 109.6. Besides, the IC50 in the test with LoVo cells was 120 ± 30 nM.
Regarding `COc1cc(-c2nc(N)sc2-c2ccc(C(F)(F)F)cc2)cc(OC)c1OC` [2c], the IC50 was 5.1 ± 1.1 nM in the test on HL-60 cells; 221 ± 50.2 nM in the test on HT-29 cells [3]; 8.5 ± 1.2 nM in the test with Jurkat cells [4]; 357 ± 65 nM with A549 cells (A549, mean ± SE, ref [12]); 3.2 ± 0.4 nM in the test on HeLa cells [5]; 0.4 ± 0.1 nM in the test on MCF-7 cells [6].
Regarding `COc1ccc(-c2sc(N)nc2-c2cc(OC)c(OC)c(OC)c2)cc1` [2d], the half-inhibitory concentration (IC50) is 3.2 ± 1.2 nM in the test with HL-60 cells; 11.7 ± 3.9 nM with HT-29 cells [3]; 2.1 ± 0.4 nM with Jurkat cells [4]; 1100 ± 70 nM at bovine brain tubulin; 20.2 ± 1.7 nM in the test with A549 cells (A549, mean ± SE, ref [12]); 2.3 ± 0.2 nM with HeLa cells [5]. In the test with MCF-7 cells [6], the IC50 is 60.9 ± 8.4 nM.
`CNc1nc(-c2cc(OC)c(OC)c(OC)c2)c(-c2ccc(C)cc2)s1` [3b, 4-(3,4,5-Trimethoxyphenyl)-N-methyl-5-p-tolylthiazol-2-amine]: the “fold more potent than 2-amino counterpart” value in the test with MCF-7 cells [7] is on record as ~28 fold.
`CCOc1ccc(-c2sc(N)nc2-c2cc(OC)c(OC)c(OC)c2)cc1` [2e]: the IC50 in the test on HL-60 cells was 0.9 ± 0.3 nM; in the test on HT-29 cells [3], 38.2 ± 11.4 nM; in the test on Jurkat cells [4], 0.14 ± 0.05 nM; on bovine brain tubulin, 610 ± 50 nM; with A549 cells (A549, mean ± SE, ref [12]), 0.09 ± 0.01 nM; in the test on HeLa cells [5], 0.03 ± 0.005 nM. Moreover, the IC50 in the test on MCF-7 cells [6] was 44 ± 6.3 nM.
Regarding `COc1cc(-c2nc(N)sc2-c2ccc3ccccc3c2)cc(OC)c1OC` [2a], the concentration for half-maximal inhibition (IC50) in the test on HL-60 cells is 2.7 ± 0.3 nM; in the test with HT-29 cells [3] it was 23.9 ± 3.9 nM; with Jurkat cells [4] it was 3.3 ± 0.9 nM; on bovine brain tubulin, 740 ± 10 nM; in the test on A549 cells (A549, mean ± SE, ref [12]), 3.8 ± 0.6 nM; in the test with HeLa cells [5], 1.6 ± 0.6 nM. In addition, the IC50 with MCF-7 cells [6] was 51.2 ± 9.2 nM.
For `CCOc1ccc(-c2sc(NC)nc2-c2cc(OC)c(OC)c(OC)c2)cc1` [3e, 5-(4-Ethoxyphenyl)-4-(3,4,5-trimethoxyphenyl)-N-methylthiazol-2-amine], in the test with caspase-3, the caspase-3 activation entry was “clear activation of caspase-3” and the “cleavage of caspase-3 substrate PARP” value is listed as “cleavage of the caspase-3 substrate PARP”. The “induction of apoptotic (annexin-V positive) cells” value in the test on HeLa cells [8] is reported as “Analogous behaviour but with a stronger effect”. For the same molecule, the “fold more potent than 2-amino counterpart” value with HT-29 cells [1] was determined as 10 fold. Besides, the “effect on mitochondrial polarization and ROS production” value in test [9] is recorded as “did not cause mitochondrial depolarization; also recorded: only slightly affected”. Also, in the test on HeLa cells [10], the “concentration at which G2/M accumulation was first observed” value (from here on “concentration”) turned out to be 31 nM. The caspase-9 activation result in the test on caspase-9 is recorded as “did not induce activation of caspase-9”. In addition, the IC50 in test [11] lay in the range of 1.7 to 38 nM. Also, the “cyclin B expression” value with cyclin B is “slight decrease”. In the test with caspase-8, the “caspase-8 activation (appearance of cleavage product)” value was “clear caspase-8 and caspase-2 activation”. Also, the “caspase-2 activation (disappearance of uncleaved protein)” value in the test on caspase-2 is “clear caspase-8 and caspase-2 activation”.
Regarding `COc1cc(-c2nc(N)sc2-c2ccc(C)cc2)cc(OC)c1OC` [2b], the IC50 in the test on HL-60 cells is 3.9 ± 1.1 nM; in the test on HT-29 cells [3], 12.4 ± 5.1 nM; in the test on Jurkat cells [4], 3.9 ± 0.6 nM; at bovine brain tubulin, 440 ± 10 nM; with A549 cells (A549, mean ± SE, ref [12]) it was 42.8 ± 5.7 nM; in the test with HeLa cells [5] it was 0.73 ± 0.2 nM. Also, the IC50 in the test on MCF-7 cells [6] was 280 ± 69.8 nM.
On to `COc1cc(-c2nc(C)sc2-c2ccc3ccccc3c2)cc(OC)c1OC` [3k, 4-(3,4,5-Trimethoxyphenyl)-2-methyl-5-(naphthalen-2-yl)thiazole], for which, in the test on caspase-3, the caspase-3 activation result is on record as “clear activation of caspase-3” and the “cleavage of caspase-3 substrate PARP” value is listed as “cleavage of the caspase-3 substrate PARP”. The “induction of apoptotic (annexin-V positive) cells” value with HeLa cells [8] was “significant induction of apoptotic cells”. Further, in test [9], the “effect on mitochondrial polarization and ROS production” value is given as “only slightly affected”. Besides, the “concentration” value with Jurkat cells [12] is listed as 125 nM. Moreover, in the test with HeLa cells [10], the “concentration” value turned out to be 125 nM. The caspase-9 activation result in the test with caspase-9 was “did not induce activation of caspase-9”. Moreover, the “caspase-8 activation (appearance of cleavage product)” value in the test on caspase-8 is “clear caspase-8 and caspase-2 activation”. For the same molecule, the “caspase-2 activation (disappearance of uncleaved protein)” value in the test on caspase-2 is “clear caspase-8 and caspase-2 activation”.
